Measured values as given in ChEMBL document CHEMBL1139344, “Antagonists of the human A(2A) adenosine receptor. 4. Design, synthesis, and preclinical evaluation of 7-aryltriazolo[4,5-d]pyrimidines” (J Med Chem, 2009).
In brackets after ≈: the same amount, converted by molar mass. Activity calls are given as the source filed them. No cut-off for these calls is given here.

Assays:
Adenosine receptor A2b = target: T1, Adenosine receptor A2b (Homo sapiens, UniProt P29275); test: Displacement of radioligand from human recombinant adenosine A2B receptor at 21 degC after 60 mins by cell-based microplate scintillation counting
T1 sequence (P29275 whole entry): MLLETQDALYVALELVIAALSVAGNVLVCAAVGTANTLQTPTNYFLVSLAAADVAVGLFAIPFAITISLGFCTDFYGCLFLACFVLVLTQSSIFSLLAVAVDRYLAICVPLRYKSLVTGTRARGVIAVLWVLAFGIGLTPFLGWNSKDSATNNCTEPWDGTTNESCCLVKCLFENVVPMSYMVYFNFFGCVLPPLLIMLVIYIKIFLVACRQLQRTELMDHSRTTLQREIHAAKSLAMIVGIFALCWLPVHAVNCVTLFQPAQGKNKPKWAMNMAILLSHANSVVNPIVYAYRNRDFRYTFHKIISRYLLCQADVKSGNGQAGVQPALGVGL

Adenosine receptor A2a = Adenosine receptor A2a (Homo sapiens, UniProt P29274); test: Displacement of radioligand from human recombinant adenosine A2A receptor at 21 degC after 90 mins by cell-based microplate scintillation counting
Adenosine receptor A2a, sequence (P29274 whole entry): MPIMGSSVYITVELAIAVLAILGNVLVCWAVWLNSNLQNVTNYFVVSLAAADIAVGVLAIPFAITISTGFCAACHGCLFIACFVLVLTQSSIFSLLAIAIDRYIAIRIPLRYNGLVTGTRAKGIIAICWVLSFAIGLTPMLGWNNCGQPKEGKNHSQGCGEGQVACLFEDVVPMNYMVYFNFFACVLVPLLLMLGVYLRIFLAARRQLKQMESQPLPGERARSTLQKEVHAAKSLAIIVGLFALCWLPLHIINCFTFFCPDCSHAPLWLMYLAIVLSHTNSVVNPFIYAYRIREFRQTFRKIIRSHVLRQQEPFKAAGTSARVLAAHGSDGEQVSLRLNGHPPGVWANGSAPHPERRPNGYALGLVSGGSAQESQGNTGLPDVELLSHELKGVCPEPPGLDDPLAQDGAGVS

Adenosine receptor A3 = target: T2, Adenosine receptor A3 (Homo sapiens, UniProt P0DMS8); test: Displacement of radioligand from human recombinant adenosine A3 receptor at 21 degC after 60 mins by cell-based microplate scintillation counting
T2 sequence (P0DMS8 whole entry): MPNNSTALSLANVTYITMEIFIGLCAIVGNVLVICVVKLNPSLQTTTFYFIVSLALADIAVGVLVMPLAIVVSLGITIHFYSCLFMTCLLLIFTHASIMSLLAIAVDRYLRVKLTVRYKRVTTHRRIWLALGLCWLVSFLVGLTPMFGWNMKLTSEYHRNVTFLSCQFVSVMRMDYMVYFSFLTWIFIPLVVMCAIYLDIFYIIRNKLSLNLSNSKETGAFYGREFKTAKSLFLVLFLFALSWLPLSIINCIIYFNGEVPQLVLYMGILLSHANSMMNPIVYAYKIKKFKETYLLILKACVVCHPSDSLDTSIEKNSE

Mus musculus [1] = test: Reversal of haloperidol-induced hypolocomotion in TO mouse assessed as time spent for locomotor activity at 1 mg/kg, po administered 15 mins prior to testing done for 60 mins; type: functional, organism-based; set-up: dose 1 mg/kg
In short: (§1)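 Haloperidol (0.2 mg/kg ip) used to induce hypolocomotion; antagonist given orally over 0.01-10 mg/kg in mouse and rat; activity scored as time spent active during a 60 min session; p < 0.05 versus vehicle (+haloperidol) control; minimal effective dose taken as lowest active dose.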

Adenosine receptor A1 = target: T3, Adenosine receptor A1 (Homo sapiens, UniProt P30542); test: Displacement of radioligand from human recombinant adenosine A1 receptor at 21 degC after 90 mins by cell-based microplate scintillation counting
T3 sequence (P30542 whole entry): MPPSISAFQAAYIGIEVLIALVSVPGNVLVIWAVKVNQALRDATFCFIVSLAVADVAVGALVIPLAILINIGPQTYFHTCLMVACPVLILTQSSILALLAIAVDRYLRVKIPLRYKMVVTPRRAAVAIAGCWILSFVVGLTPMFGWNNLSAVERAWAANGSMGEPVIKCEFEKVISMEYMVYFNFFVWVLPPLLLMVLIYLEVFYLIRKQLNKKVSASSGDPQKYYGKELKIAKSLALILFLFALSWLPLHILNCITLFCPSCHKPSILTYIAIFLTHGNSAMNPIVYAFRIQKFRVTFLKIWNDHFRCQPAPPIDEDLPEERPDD

Rattus norvegicus [2] = test: Reversal of haloperidol-induced hypolocomotion in po dosed Sprague-Dawley rat assessed as time spent for locomotor activity administered 15 mins prior to testing done for 60 mins; type: functional, organism-based; in short: as §1
Mus musculus [3] = test: Reversal of haloperidol-induced hypolocomotion in po dosed TO mouse assessed as time spent for locomotor activity administered 120 mins prior to testing done for 60 mins; type: functional, organism-based; in short: as §1
[4] = Solubility at neutral pH; type: physicochemical
Mus musculus [5] = test: Reversal of haloperidol-induced hypolocomotion in po dosed TO mouse assessed as minimal effective dose administered 15 mins prior to testing done for 60 mins; type: functional; settings: read-out: MED; in short: as §1
Rattus norvegicus [6] = test: Reversal of haloperidol-induced hypolocomotion in po dosed Sprague-Dawley rat assessed as minimal effective dose administered 120 mins prior to testing done for 60 mins; type: functional; settings: read-out: MED; in short: as §1
Rattus norvegicus [7] = test: Reversal of haloperidol-induced hypolocomotion in Sprague-Dawley rat assessed as time spent for locomotor activity at 30 mg/kg, po administered 120 mins prior and measured for 60 mins; type: functional, organism-based; set-up: dose 30 mg/kg
Liver microsomes = test: Metabolic stability in rat liver microsomes after 30 mins; type: ADME, Microsome; settings: 0.5 h
In short: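 Turnover by rodent liver microsomes measured as percent turnover after 30 min.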

[8] = Aqueous solubility in phosphate buffered saline; type: physicochemical
Mus musculus [9] = test: Reversal of haloperidol-induced hypolocomotion in TO mouse assessed as time spent for locomotor activity at 30 mg/kg, po administered 15 mins prior and measured for 60 mins; type: functional, organism-based; set-up: dose 30 mg/kg
Rattus norvegicus [10] = test: Reversal of haloperidol-induced hypolocomotion in Sprague-Dawley rat assessed as time spent for locomotor activity at 1 mg/kg, po administered 120 mins prior to testing done for 60 mins; type: functional, organism-based; set-up: dose 1 mg/kg; in short: as §1
Mus musculus [11] = test: Reversal of haloperidol-induced hypolocomotion in TO mouse assessed as time spent for locomotor activity at 0.3 mg/kg, po administered 15 mins prior to testing done for 60 mins; type: functional, organism-based; set-up: dose 0.3 mg/kg; in short: as §1

## CNc1ccc(Cn2nnc3c(-c4ccco4)nc(N)nc32)cc1
Adenosine receptor A2b
  Ki: 181 nM
Adenosine receptor A2a
  Ki: 1.6 nM
Adenosine receptor A3
  Ki: 636 nM
Mus musculus [1]
  Activity: Active
Adenosine receptor A1
  Ki: 40 nM

## Nc1nc(-c2ccco2)c2nnn(Cc3ccccn3)c2n1
Adenosine receptor A2b
  Ki: 258 nM
Adenosine receptor A2a
  Ki: 12 nM
Adenosine receptor A3
  Ki: 1080 nM
Rattus norvegicus [2]
  Activity: inactive
Adenosine receptor A1
  Ki: 1120 nM
Mus musculus [3]
  Activity: inactive

## Nc1ccc(Cn2nnc3c(-c4ccco4)nc(N)nc32)cc1
Adenosine receptor A2b
  Ki: 46 nM
Adenosine receptor A2a
  Ki: 1.5 nM
Adenosine receptor A3
  Ki: 752 nM
Mus musculus [1]
  Activity: Active
Adenosine receptor A1
  Ki: 190 nM

## CS(=O)(=O)O.Cc1cc(Cn2nnc3c(-c4ccco4)nc(N)nc32)ccc1N
[4]
  solubility: 36 mg/mL

## Nc1nc(-c2ccco2)c2nnn(Cc3cccnc3)c2n1
Adenosine receptor A2b
  Ki: 225 nM
Adenosine receptor A2a
  Ki: 14.5 nM
Adenosine receptor A3
  Ki: 1020 nM
Rattus norvegicus [2]
  Activity: inactive
Adenosine receptor A1
  Ki: 931 nM
Mus musculus [3]
  Activity: inactive

## Nc1nc(-c2ccco2)c2nnn(Cc3ccccc3N)c2n1
Adenosine receptor A2b
  Ki: 123 nM
Mus musculus [5]
  minimal effective dose: 10 mg/kg
Rattus norvegicus [6]
  minimal effective dose: 10 mg/kg
Adenosine receptor A3
  Ki: 302 nM
Adenosine receptor A1
  Ki: 63 nM

## Cc1cc(Cn2nnc3c(-c4ccco4)nc(N)nc32)ccc1N.Cl.Cl
[4]
  solubility: 18 mg/mL

## CCc1cc(Cn2nnc3c(-c4ccco4)nc(N)nc32)ccc1N
Adenosine receptor A2b
  Ki: 118 nM
Adenosine receptor A2a
  Ki: 1 nM
Adenosine receptor A3
  Ki: 221 nM
Rattus norvegicus [2]
  Activity: inactive
Adenosine receptor A1
  Ki: 26 nM
Mus musculus [3]
  Activity: inactive

## Cc1ccccc1Cn1nnc2c(-c3ccco3)nc(N)nc21
Adenosine receptor A2b
  Ki: 282 nM
Rattus norvegicus [7]
  Activity: inactive
Adenosine receptor A2a
  Ki: 3 nM
Liver microsomes
  Stability: Stable
Adenosine receptor A3
  Ki: 341 nM
Adenosine receptor A1
  Ki: 183 nM
[8]
  solubility: 30 µM (≈ 9.19 µg/mL)
Mus musculus [9]
  Activity: inactive

## CC(C)NC(=O)c1cccc(Cn2nnc3c(-c4ccco4)nc(N)nc32)c1
Adenosine receptor A2b
  Ki: 593 nM
Rattus norvegicus [7]
  Activity: inactive
Adenosine receptor A2a
  Ki: 10.8 nM
Liver microsomes
  Stability: Stable
Adenosine receptor A3
  Ki: 530 nM
Adenosine receptor A1
  Ki: 733 nM
[8]
  solubility: 30 µM (≈ 11.3 µg/mL)
Mus musculus [9]
  Activity: inactive

## CCn1c(=O)c2c(nc(/C=C/c3ccc(OC)c(OC)c3)n2C)n(CC)c1=O
Rattus norvegicus [10]
  Activity: Active
Mus musculus [11]
  Activity: Active

## NC(=O)c1cccc(Cn2nnc3c(-c4ccco4)nc(N)nc32)c1
Adenosine receptor A2b
  Ki: 132 nM
Rattus norvegicus [7]
  Activity: inactive
Adenosine receptor A2a
  Ki: 11.1 nM
Liver microsomes
  Stability: Stable
Adenosine receptor A3
  Ki: 2580 nM
Adenosine receptor A1
  Ki: 700 nM
[8]
  solubility: 30 µM (≈ 10.1 µg/mL)
Mus musculus [9]
  Activity: inactive

## Nc1nc(-c2cc[nH]n2)c2nnn(Cc3ccccc3F)c2n1
Adenosine receptor A2b
  Ki: 1780 nM
Rattus norvegicus [7]
  Activity: inactive
Adenosine receptor A2a
  Ki: 239 nM
Liver microsomes
  Stability: Stable
Adenosine receptor A3
  Ki: 1290 nM
Adenosine receptor A1
  Ki: 1660 nM
[8]
  solubility: 30 µM (≈ 9.31 µg/mL)
Mus musculus [9]
  Activity: inactive

## CC(C)c1cc(Cn2nnc3c(-c4ccco4)nc(N)nc32)ccc1N
Adenosine receptor A2b
  Ki: 397 nM
Adenosine receptor A2a
  Ki: 1.5 nM
Adenosine receptor A3
  Ki: 251 nM
Rattus norvegicus [2]
  Activity: inactive
Adenosine receptor A1
  Ki: 50 nM
Mus musculus [3]
  Activity: inactive

## Nc1nc(-c2cnn[nH]2)c2nnn(Cc3ccccc3F)c2n1
Adenosine receptor A2b
  Ki: 1290 nM
Rattus norvegicus [7]
  Activity: inactive
Adenosine receptor A2a
  Ki: 400 nM
Liver microsomes
  Stability: Stable
Adenosine receptor A3
  Ki: 2810 nM
Adenosine receptor A1
  Ki: 2960 nM
[8]
  solubility: 30 µM (≈ 9.34 µg/mL)
Mus musculus [9]
  Activity: inactive

## Cc1ccc(-c2nc(N)nc3c2nnn3Cc2ccccc2F)o1
Adenosine receptor A2b
  Ki: 6 nM
Rattus norvegicus [7]
  Activity: inactive
Mus musculus [5]
  minimal effective dose: 3 mg/kg
Rattus norvegicus [6]
  minimal effective dose: 3 mg/kg
Adenosine receptor A2a
  Ki: 2.1 nM
Liver microsomes
  Stability: Stable
Adenosine receptor A3
  Ki: 260 nM
Adenosine receptor A1
  Ki: 19 nM
[8]
  solubility: 30 µM (≈ 9.73 µg/mL)
Mus musculus [9]
  Activity: inactive

## Nc1cccc(Cn2nnc3c(-c4ccco4)nc(N)nc32)c1
Adenosine receptor A2b
  Ki: 270 nM
Adenosine receptor A2a
  Ki: 2.5 nM
Adenosine receptor A3
  Ki: 792 nM
Mus musculus [1]
  Activity: Active
Adenosine receptor A1
  Ki: 131 nM

## Nc1nc(-c2ccco2)c2nnn(Cc3ccsc3)c2n1
Adenosine receptor A2b
  Ki: 164 nM
Adenosine receptor A2a
  Ki: 1.9 nM
Adenosine receptor A3
  Ki: 136 nM
Rattus norvegicus [2]
  Activity: inactive
Adenosine receptor A1
  Ki: 78 nM
Mus musculus [3]
  Activity: inactive

## Nc1nc(-c2ccco2)c2nnn(Cc3ccc([N+](=O)[O-])cc3)c2n1
Adenosine receptor A2b
  Ki: 440 nM
Rattus norvegicus [7]
  Activity: inactive
Adenosine receptor A2a
  Ki: 28 nM
Liver microsomes
  Stability: Stable
Adenosine receptor A3
  Ki: 1230 nM
Adenosine receptor A1
  Ki: 769 nM
[8]
  solubility: 30 µM (≈ 10.1 µg/mL)
Mus musculus [9]
  Activity: inactive

## Nc1nc(-c2ccco2)c2nnn(Cc3cccs3)c2n1
Adenosine receptor A2b
  Ki: 88 nM
Mus musculus [5]
  minimal effective dose: 30 mg/kg
Rattus norvegicus [6]
  minimal effective dose: 30 mg/kg
Adenosine receptor A2a
  Ki: 2.3 nM
Adenosine receptor A3
  Ki: 123 nM
Adenosine receptor A1
  Ki: 117 nM

## N#Cc1ccc(Cn2nnc3c(-c4ccco4)nc(N)nc32)cc1
Adenosine receptor A2b
  Ki: 885 nM
Rattus norvegicus [7]
  Activity: inactive
Adenosine receptor A2a
  Ki: 73 nM
Liver microsomes
  Stability: Stable
Adenosine receptor A3
  Ki: 1050 nM
Adenosine receptor A1
  Ki: 738 nM
[8]
  solubility: 30 µM (≈ 9.52 µg/mL)
Mus musculus [9]
  Activity: inactive

## Nc1nc(-c2ccco2)c2nnn(Cc3ccccc3F)c2n1
Adenosine receptor A2b
  Ki: 109 nM
Rattus norvegicus [7]
  Activity: inactive
Adenosine receptor A2a
  Ki: 2.7 nM
Liver microsomes
  Stability: Stable
Adenosine receptor A3
  Ki: 440 nM
Adenosine receptor A1
  Ki: 105 nM
[8]
  solubility: 30 µM (≈ 9.31 µg/mL)
Mus musculus [9]
  Activity: inactive
